# What was measured:
# Assay type in all cases: functional
# Mus musculus [1] = assay: Trypanocidal Activity at I.C.E. value 0.4 when administered perorally.
# Mus musculus [2] = assay: Trypanocidal Activity at I.C.E. value 0.47 when administered subcutaneously.
# Method in brief: (§1)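 Blood-stage T. rhodesiense infection came from a standard inoculum lethal to all untreated mice. Drug was given by subcutaneous injection to groups of five mice. Survival beyond 30 days counted as cure. […] Sub-curative doses scored 0, and data were normalized at each dose.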
# [3] = system: Trypanosoma brucei rhodesiense; assay: In Vitro measurement of inhibition of thymidine uptake in cell culture of Trypanosoma rhodesiense; settings: read-out: ID50 (the source's name)
# Method in brief: (§2)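 Parasites harvested from infected rats and incubated 3 h across a drug concentration series, usually 0.1–100 µg/mL. Incorporation of radiolabeled thymidine measured. ID50 is the concentration (µg/mL) producing 50% inhibition.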
# [4] = system: Trypanosoma brucei rhodesiense; assay: In Vitro measurement of inhibition of leucine uptake in cell culture of Trypanosoma rhodesiense; settings: read-out: ID50 (the source's name)
# Method in brief: (§3)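 Trypanosomes harvested from infected rats, cultured 3 h with several concentrations of drug, usually 0.1–100 µg/mL. Radiolabeled L-leucine uptake measured. ID50 is the concentration in µg/mL giving 50% inhibition of incorporation.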
# Mus musculus [5] = assay: Trypanocidal Activity at I.C.E. value 0.94 when administered subcutaneously.
# Method in brief: (§4)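 Mice, in groups of five per dose, were given a standard inoculum of blood-stage T. rhodesiense that is lethal to all untreated controls, then dosed subcutaneously. Usually 11 dose levels were used (2^n × 0.42 mg/kg).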
# Mus musculus [6] = assay: Trypanocidal Activity at I.C.E. value 0.63 when administered perorally.
# Mus musculus [7] = assay: Trypanocidal Activity at I.C.E. value 0.80 when administered subcutaneously.; method in brief: as §4
# Mus musculus [8] = assay: Trypanocidal Activity at I.C.E. value 0.58 when administered subcutaneously.; method in brief: as §4
# Mus musculus [9] = assay: Trypanocidal Activity at I.C.E. value 0.51 when administered perorally.
# Mus musculus [10] = assay: Trypanocidal Activity at I.C.E. value 0.55 when administered subcutaneously.; method in brief: as §4
# Mus musculus [11] = assay: Trypanocidal Activity at I.C.E. value 0.31 when administered perorally.
# Mus musculus [12] = assay: Trypanocidal Activity at I.C.E. value 0.35 when administered subcutaneously.; method in brief: as §1
# [13] = system: Trypanosoma brucei rhodesiense; assay: In Vitro measurement of inhibition of leucine uptake in cell culture of Trypanosoma rhodesiense.; settings: read-out: ID50 (the source's name); method in brief: as §3
# [14] = system: Trypanosoma brucei rhodesiense; assay: In Vitro measurement of inhibition of thymidine uptake in cell culture of Trypanosoma rhodesiense.; settings: read-out: ID50 (the source's name); method in brief: as §2
# Mus musculus [15] = assay: Trypanocidal Activity at I.C.E. value 0.61 when administered subcutaneously.; method in brief: as §4
# Mus musculus [16] = assay: Trypanocidal Activity at I.C.E. value 0.66 when administered subcutaneously.; method in brief: as §4
# Mus musculus [17] = assay: Trypanocidal Activity at I.C.E. value 0.67 when administered subcutaneously.; method in brief: as §4
# Mus musculus [18] = assay: Trypanocidal Activity at I.C.E. value 0.7 when administered subcutaneously.; method in brief: as §4
# Mus musculus [19] = assay: Trypanocidal Activity at I.C.E. value 0.42 when administered perorally.
# Mus musculus [20] = assay: Trypanocidal Activity at I.C.E. value 0.45 when administered subcutaneously.; method in brief: as §1
# Mus musculus [21] = assay: Trypanocidal Activity at I.C.E. value 0.68 when administered subcutaneously.; method in brief: as §4
# Mus musculus [22] = assay: Trypanocidal Activity at I.C.E. value 0.53 when administered perorally.
# Mus musculus [23] = assay: Trypanocidal Activity at I.C.E. value 0.57 when administered subcutaneously.; method in brief: as §4
# Mus musculus [24] = assay: Trypanocidal Activity at I.C.E. value 0.56 when administered perorally.
# [25] = system: Trypanosoma brucei rhodesiense; assay: In Vitro measurement of inhibition of Leucine uptake in cell culture of Trypanosoma rhodesiense.; settings: read-out: ID50 (the source's name); method in brief: as §3
# Mus musculus [26] = assay: Trypanocidal Activity at I.C.E. value 0.20 when administered perorally.
# Mus musculus [27] = assay: Trypanocidal Activity at I.C.E. value 0.30 when administered subcutaneously.; method in brief: as §1
# Mus musculus [28] = assay: Trypanocidal Activity at I.C.E. value 0.62 when administered subcutaneously.; method in brief: as §4
# Mus musculus [29] = assay: Trypanocidal Activity at I.C.E. value 0.65 when administered subcutaneously.; method in brief: as §4
# [30] = system: Trypanosoma brucei rhodesiense; assay: In Vitro Trypanosomal activity in rats was measured uptake of radiolabeled Leucine; settings: read-out: ID50 (the source's name); method in brief: as §3
# [31] = system: Trypanosoma brucei rhodesiense; assay: In Vitro Trypanosomal activity in rats was measured uptake of radiolabeled Thymidine; settings: read-out: ID50 (the source's name); method in brief: as §2
# Mus musculus [32] = assay: Trypanocidal Activity at I.C.E. value 0.65 when administered perorally.
# Mus musculus [33] = assay: Trypanocidal Activity at I.C.E. value 0.48 when administered subcutaneously.; method in brief: as §1
# Mus musculus [34] = assay: Trypanocidal Activity at I.C.E. value >0.15 when administered subcutaneously.; method in brief: as §4
# Mus musculus [35] = assay: Trypanocidal Activity at I.C.E. value 0.34 when administered subcutaneously.; method in brief: as §1
# Mus musculus [36] = assay: Trypanocidal Activity at I.C.E. value 0.28 when administered perorally.
# Mus musculus [37] = assay: Trypanocidal Activity at I.C.E. value 0.83 when administered subcutaneously.; method in brief: as §4
# Mus musculus [38] = assay: Trypanocidal Activity at I.C.E. value 0.15 when administered perorally.
# Mus musculus [39] = assay: Trypanocidal Activity at I.C.E. value 0.39 when administered subcutaneously.; method in brief: as §1
# Mus musculus [40] = assay: Trypanocidal Activity at I.C.E. value 0.50 when administered perorally.
# Mus musculus [41] = assay: Trypanocidal Activity at I.C.E. value 0.76 when administered subcutaneously.; method in brief: as §4
# Mus musculus [42] = assay: Trypanocidal Activity at I.C.E. value 0.59 when administered subcutaneously.; method in brief: as §4
# Mus musculus [43] = assay: Trypanocidal Activity at I.C.E. value 0.23 when administered perorally.
# Mus musculus [44] = assay: Trypanocidal Activity at I.C.E. value 0.28 when administered subcutaneously.; method in brief: as §1
# Mus musculus [45] = assay: Trypanocidal Activity at I.C.E. value 0.79 when administered subcutaneously.; method in brief: as §4
# Mus musculus [46] = assay: Trypanocidal Activity at I.C.E. value >0.5 when administered perorally.
# Mus musculus [47] = assay: Trypanocidal Activity at I.C.E. value 0.52 when administered perorally.
# Mus musculus [48] = assay: Trypanocidal Activity at I.C.E. value 0.86 when administered subcutaneously.; method in brief: as §4
smiles,measurement,setting,value
C[n+]1ccc(COc2ccc(/C=N/NC(=N)N3CCCC3)cc2)cc1.Cc1ccc(S(=O)(=O)O)cc1.Cc1ccc(S(=O)(=O)[O-])cc1,CD50,Mus musculus [1],424 mg/kg
same,CD50,Mus musculus [2],0.8 mg/kg
same,IC50,[3],9.3 µg/mL
same,IC50,[4],13.6 µg/mL
C[n+]1c(-c2ccc(/C=C/C=N/NC(=N)N)cc2)cn2ccccc21.Cc1ccc(S(=O)(=O)O)cc1.Cc1ccc(S(=O)(=O)[O-])cc1,CD50,Mus musculus [5],0.06 mg/kg
same,CD50,Mus musculus [6],6.6 mg/kg
Br.CC/N=C(\NCC)N/N=C/c1ccc(/C=C/c2cn3ccccc3[n+]2C)cc1.[Br-],CD50,Mus musculus [7],0.4 mg/kg
Br.C[n+]1c(-c2ccc(/C=C/C=N/NC3=NCCCN3)cc2)cn2ccccc21.[Br-],CD50,Mus musculus [8],0.06 mg/kg
same,CD50,Mus musculus [9],13 mg/kg
Br.CSC(=N)N/N=C/c1ccc(-c2cn3ccccc3[n+]2C)cc1.[Br-],CD50,Mus musculus [10],6.6 mg/kg
same,IC50,[3],3.8 µg/mL
same,IC50,[4],5.8 µg/mL
Br.C[n+]1cccc(COc2ccc(/C=N/NC(=N)N3CCCC3)cc2)c1.[Br-],CD50,Mus musculus [1],26 mg/kg
same,CD50,Mus musculus [2],0.8 mg/kg
same,IC50,[3],0.3 µg/mL
same,IC50,[4],0.8 µg/mL
Br.CCCSc1ccc2n(c1)cc(-c1ccc(/C=N/NC(=N)N3CCCC3)cc1)[n+]2C.[Br-],CD50,Mus musculus [5],0.1 mg/kg
same,CD50,Mus musculus [11],53 mg/kg
Br.CCN(CC)C(=N)N/N=C/c1ccc(-c2cn3ccccc3[n+]2C)cc1.[Br-],CD50,Mus musculus [12],0.2 mg/kg
same,IC50,[13],1 µg/mL
same,IC50,[14],1.1 µg/mL
CCNC(=N)N/N=C/c1ccc(/C=C/c2n(C)cc[n+]2C)cc1.Cc1ccc(S(=O)(=O)O)cc1.Cc1ccc(S(=O)(=O)[O-])cc1,CD50,Mus musculus [15],0.11 mg/kg
Br.CC/N=C(\NCC)N/N=C/c1ccc(-c2cn3cc(C)ccc3[n+]2C)cc1.[Br-],CD50,Mus musculus [16],1.6 mg/kg
Br.Cc1cccc2n1cc(COc1ccc(/C=N/NC3=NCCCN3)cc1)[n+]2C.[Br-],CD50,Mus musculus [17],0.4 mg/kg
same,CD50,Mus musculus [18],0.8 mg/kg
C[n+]1cccc(COc2ccc(/C=N/NC(=N)N)cc2)c1.Cc1ccc(S(=O)(=O)O)cc1.Cc1ccc(S(=O)(=O)[O-])cc1,CD50,Mus musculus [19],26 mg/kg
same,CD50,Mus musculus [20],0.8 mg/kg
same,IC50,[3],1.8 µg/mL
same,IC50,[4],> 10 µg/mL
Br.Cn1c(COc2ccc(/C=N/NC3=NCCN3)cc2)[n+](C)c2ccccc21.[Br-],CD50,Mus musculus [21],0.2 mg/kg
same,CD50,Mus musculus [22],13 mg/kg
Br.C[n+]1c(-c2ccc(/C=N/NC3=NCCN3)cc2)cn2ccccc21.[Br-],CD50,Mus musculus [23],0.8 mg/kg
same,CD50,Mus musculus [24],13 mg/kg
same,IC50,[25],0.9 µg/mL
same,IC50,[14],0.8 µg/mL
Cc1ccc(S(=O)(=O)O)cc1.Cc1ccc(S(=O)(=O)[O-])cc1.Cc1ccn2cc(-c3ccc(/C=N/NC(=N)N)cc3)[n+](C)c2c1,CD50,Mus musculus [10],1.6 mg/kg
same,IC50,[14],1 µg/mL
C[n+]1c(-c2ccc(/C=N/NC(=N)N3CCSC3)cc2)cn2ccccc21.Cc1ccc(S(=O)(=O)O)cc1.Cc1ccc(S(=O)(=O)[O-])cc1,CD50,Mus musculus [26],212 mg/kg
same,CD50,Mus musculus [27],13 mg/kg
Cc1ccc(S(=O)(=O)[O-])cc1.Cc1cccc2n1cc(/C=C/c1ccc(/C=N/NC(=O)c3ccc(N)cc3)cc1)[n+]2C,CD50,Mus musculus [28],6.6 mg/kg
C[n+]1c(-c2ccc(/C=N/Nc3nc[nH]n3)cc2)cn2ccccc21.[Br-],CD50,Mus musculus [29],0.8 mg/kg
same,IC50,[30],> 10 µg/mL
same,IC50,[31],0.5 µg/mL
CN(C)C(=N)N/N=C/c1ccc(-c2cn3ccccc3[n+]2C)cc1.I.[I-],CD50,Mus musculus [32],6.6 mg/kg
same,CD50,Mus musculus [33],0.2 mg/kg
C[n+]1c(-c2ccc(/C=N/NC(=N)N[N+](=O)[O-])cc2)cn2ccccc21.[Br-],CD50,Mus musculus [34],<26 mg/kg
Br.C[n+]1c(-c2ccc(/C=C/C=N/NC(=N)N3CCCC3)cc2)cn2ccccc21.[Br-],CD50,Mus musculus [11],53 mg/kg
same,CD50,Mus musculus [35],0.8 mg/kg
CCCCSc1ccc2n(c1)cc(-c1ccc(/C=N/NC(=N)N)cc1)[n+]2C.Cc1ccc(S(=O)(=O)O)cc1.Cc1ccc(S(=O)(=O)[O-])cc1,CD50,Mus musculus [36],106 mg/kg
same,CD50,Mus musculus [37],0.4 mg/kg
Br.CC/N=C(\NCC)N/N=C/c1ccc(C[n+]2cn(C)c3ccccc32)cc1.[Br-],CD50,Mus musculus [38],424 mg/kg
same,CD50,Mus musculus [27],13 mg/kg
C[n+]1c(-c2ccc(/C=N/NC(=N)N)cc2)cn2cc(Cl)ccc21.Cc1ccc(S(=O)(=O)O)cc1.Cc1ccc(S(=O)(=O)[O-])cc1,CD50,Mus musculus [39],1.6 mg/kg
same,CD50,Mus musculus [40],13 mg/kg
Br.Cc1ccc2n(c1)cc(-c1ccc(/C=N/NC3=NCCCN3)cc1)[n+]2C.[Br-],CD50,Mus musculus [41],0.2 mg/kg
Br.Cn1c[n+](Cc2ccc(/C=N/NC3=NCCCN3)cc2)c2ccccc21.[Br-],CD50,Mus musculus [42],1.6 mg/kg
same,CD50,Mus musculus [43],106 mg/kg
Cc1ccc2n(c1)cc(-c1ccc(/C=N/Nc3nccs3)cc1)[n+]2C.[Br-],CD50,Mus musculus [44],106 mg/kg
Br.C[n+]1c(/C=C/c2ccc(/C=N/NC3=NCCN3)cc2)cn2ccccc21.[Br-],CD50,Mus musculus [45],0.2 mg/kg
same,CD50,Mus musculus [46],13 mg/kg
Br.Cc1cccc2n1cc(/C=C/c1ccc(/C=N/NC3=NCCN3)cc1)[n+]2C.[Br-],CD50,Mus musculus [47],26 mg/kg
same,CD50,Mus musculus [48],0.4 mg/kg
Br.CCNC(=N)N/N=C/c1ccc(/C=C/c2cn3ccccc3[n+]2C)cc1.[Br-],CD50,Mus musculus [16],0.1 mg/kg

# Reference: ChEMBL document CHEMBL1124947, “Cationic antiprotozoal drugs. Trypanocidal activity of 2-(4'-formylphenyl)imidazo[1,2-a]pyridinium guanylhydrazones and related derivatives of quaternary heteroaromatic compounds” (J Med Chem, 1990)
